Bioassay records from PubChem.
Shown are actives, neighbours in structure and some others; about 1.6% of the full set was active somewhere.
TRAIL sens C8: sensitizes caspase-8 expressing cells to TRAIL. NB7+C8 cells + TRAIL, ATPlite viability luminescence. inhibition (viability loss, TRAIL sensitization), % at 10 µM. 360,000 tested, 1% active;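 active means compounds causing at least 50% loss of cell viability in the single-dose screen, relative to plate controls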
PPC-1+TRAIL kill: compounds killing PPC-1 cancer cells with TRAIL present (potentiator screen, no TRAIL-free arm); PPC-1 cells + TRAIL, ATPLite viability luminescence; cell killing (% activity), % at 4 µM or 5 µM; 220,000 tested, 0.41% active; AID 1443;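 active means cell killing above 50% in the first pass at 4 µM, then a duplicate retest at 5 µM averaging 50% or more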;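 further: plate controls were cells with TRAIL plus DMSO for no effect and medium-only wells lacking cells for full effect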
FLuc act counter: affects firefly luciferase, flagging false hits in luciferase stimulation screens; P08659; ATPlite luciferase biochemical, luminescence, 10 min; 0 = ATP-free wells, 1 = DMSO control; activation factor at 10 µM; 200,000 tested, under 10 active; AID 1027;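 active means luciferase activation factor, scaled between plate controls, of at least 2 with compound at 10 µM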
Target sequence (P08659 whole entry, looked up): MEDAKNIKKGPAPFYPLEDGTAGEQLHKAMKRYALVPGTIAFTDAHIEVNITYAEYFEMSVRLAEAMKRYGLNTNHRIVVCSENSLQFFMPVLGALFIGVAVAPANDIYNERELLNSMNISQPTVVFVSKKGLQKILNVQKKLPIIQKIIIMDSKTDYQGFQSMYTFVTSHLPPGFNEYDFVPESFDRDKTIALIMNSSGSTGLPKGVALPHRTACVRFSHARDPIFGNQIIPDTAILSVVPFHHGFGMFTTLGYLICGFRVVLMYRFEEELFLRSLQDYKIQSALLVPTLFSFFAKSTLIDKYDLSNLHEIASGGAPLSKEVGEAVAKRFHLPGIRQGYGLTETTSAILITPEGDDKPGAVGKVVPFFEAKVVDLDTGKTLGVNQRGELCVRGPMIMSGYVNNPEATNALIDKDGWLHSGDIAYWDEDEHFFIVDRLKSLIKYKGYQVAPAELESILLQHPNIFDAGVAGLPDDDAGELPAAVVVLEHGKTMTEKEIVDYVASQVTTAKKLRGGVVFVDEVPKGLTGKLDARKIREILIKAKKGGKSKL
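Assay system: Luciferase/luciferin detection reagent, cell-free biochemical luciferase assay / Read-out: luciferase activation / Benchmarks: No-ATP low control, compound-free enzyme-plus-ATP high control / Medium: PBS buffer for ATP / Detection: luminescence measurement of luciferase light output / Schedule: 10 min at ambient temperature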
FLuc inhib CS: counter-screen for luciferase assay inhibitors: firefly luciferase inhibition. P08659. ATPLite firefly luciferase biochemical luminescence, 10 min. inhibition, % at 10 µM. 200,000 tested, 1.5% active. AID 1006;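 active means inhibition above about 50% when tested at 10 µM, limit read from the data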
The depositor's hits bear a star; . = no result shown.

SMILES	TRAIL sens C8	PPC-1+TRAIL kill	FLuc act counter	FLuc inhib CS
Oc1ccc(-c2csc(-c3cccnc3)n2)c(O)c1	24	1	0.5	53*
Cc1ccc(-c2nnc(NC(=O)c3ccco3)o2)c(C)c1	55*	.	.	.
Nc1ccc(C(=O)Nc2nc3ccccc3s2)cc1	50*	59*	0.3	74*
Nc1nc(N)c(-c2cccc(C(F)(F)F)c2)c(Cc2cccc(C(F)(F)F)c2)n1	78*	.	.	.
Cc1ccc(NC(=O)c2ccccc2O)cc1	52*	41	0.2	78*
Clc1ccc(/C=N/Nc2ccccn2)cc1	14	10	0.9	9
CC(=O)c1ccc(NC(=O)Nc2cccnc2)cc1	52*	.	.	.
Cn1cccc1C(=O)C(=O)Nc1ccccc1	32	22	0.5	52*
Cc1cc(-c2csc3nc[nH]c(=S)c23)cc(C)c1C	60*	15	1.1	-8
Cc1cc(N2CCN(c3ccccc3)CC2)n2ncnc2n1	-13	6	1.1	-5
CC(NC(=O)/C(=C/c1ccc2c(c1)OCO2)NC(=O)c1cccc([N+](=O)[O-])c1)C(=O)O (configuration not stated)	-11	8	1	-4
O=C(Nc1ccccc1N1CCOCC1)c1cnccn1	-2	8	1.1	-6
Cc1ccc(NC(=O)COc2ccccc2C(=O)NCCc2ccccc2)cc1	11	.	.	.
O=C(Nc1nc(=O)c2ccccc2s1)c1ccc(F)cc1	55*	18	0.5	54*
Fc1ccc2nc(N3CCOCC3)sc2c1	3	-3	0.9	7
O=C(/C=C/c1ccc2c(c1)OCO2)c1ccc[nH]1	25	25	0.2	76*
Cc1cc(-c2n[nH]c(=S)o2)c(C)n1-c1ccccc1	.	-17	0.3	67*
CCOc1ccccc1NC(=O)C(c1ccccc1)N1CCN(C(=O)c2ccco2)CC1 (configuration not stated)	-2	.	.	.
CCCOc1ccc(C(=O)Nc2ccc3c(c2)OCCO3)cc1	49	.	.	.
Cc1ccc(NC(=O)CSc2nc(=O)n(CCCN3CCOCC3)c3c2CCCC3)cc1	16	.	.	.
CCOc1ccc(-c2cc(C(=O)N/N=C(\C)c3cccnc3)c3ccccc3n2)cc1	68*	.	.	.
Cc1ccc(C)c(Cn2nnc3c(=O)[nH]c(C4CCN(C(=O)c5ccco5)CC4)nc32)c1	-24	.	.	.
CCN1C/C(=C/c2ccc(OC)c(O)c2)C(=O)/C(=C/c2ccc(OC)c(O)c2)C1	13	50*	1	0
O=C(O)/C=C/C(=O)Nc1ccc(-c2ccccc2)cc1	9	18	0.5	53*
COC(=O)c1ccc(C(=O)NC(=S)Nc2nc3c(s2)CCCC3)cc1	13	-7	1	-4
SMILES	TRAIL sens C8	PPC-1+TRAIL kill	FLuc act counter	FLuc inhib CS
Cc1nc2nc(-c3ccc(F)cc3)cn2nc1C	21	.	.	.
COc1cccc(-n2c(SCC(=O)N3CCc4ccccc43)nnc2-c2c[nH]c3ccccc23)c1	59*	6	1	-3
O=C(Nc1cccc(Oc2ccccc2)c1)C1Cc2c(-c3ccco3)ccnc2O1 (configuration not stated)	-4	.	.	.
Cc1ccc(C2=NN=C(NC(=O)C(F)(F)F)SC2)cc1	8	20	0.7	34
O=C(c1ccc(F)cc1)C1CCN(C(=S)Nc2ccc(F)cc2)CC1	1	.	.	.
N/C(=N\OC(=O)c1ccc(Br)cc1)c1ccncc1	-10	22	0.3	68*
Cc1cc(=O)oc2cc(OCC(=O)NC3(C#N)CCCCC3)ccc12	-11	.	.	.
COc1ccccc1/C=C/C(=O)N1CCN(S(=O)(=O)c2cc(C)ccc2C)CC1	7	.	.	.
COc1cccc(N=Nc2ccc3ccccc3c2O)c1	57*	.	.	.
COc1ccc(NC(=O)NC(=O)c2ccccc2)cc1	1	.	.	.
Cc1ccc(C(=O)/C=C/c2ccc(Br)cc2)o1	20	4	0.7	35
Cc1ccc(/C=N/NC(=O)c2nnn(-c3nonc3N)c2-c2ccc3c(c2)OCO3)s1	-18	.	.	.
Cc1ccccc1OCC(=O)Nc1cccc(N(C)S(C)(=O)=O)c1	20	0	0.9	11
CC(C)c1onc(C(=O)N2CCCCCC2)c1[N+](=O)[O-]	3	3	1	-4
CC(C)c1onc(C(=O)N2CCN(c3ccc(F)cc3)CC2)c1[N+](=O)[O-]	65*	.	.	.
COC(=O)C[C@H]1CC[C@@H](NC(=O)Nc2c(C)noc2C)[C@@H](CO)O1	-9	.	.	.
COc1ccc(C(=O)Nc2nc3ccc(OC)cc3s2)cc1	33	.	.	.
CCc1sc(C(=O)Nc2ccc3c(c2)OCCO3)cc1Br	50*	.	.	.
CC1(C)CC(=O)C=C(c2ccc(-c3ccc4[nH]ccc4c3)cc2)C1=O	70*	.	.	.
CCN(CC)S(=O)(=O)c1cc(C(=O)OCC(=O)Nc2ccc(-c3nc4ccc(C)cc4s3)cc2)ccc1F	74*	28	0.8	19
O=C(Nc1cccc(S(=O)(=O)C(F)F)c1)c1ccc(S(=O)(=O)N2CCCC2)cc1	-6	-11	1	-3
Cn1c2c(c(=O)c3ccccc31)CCCC2	15	.	.	.
CC1=CC2C(C(O)CC3(C)C2CC(C)C32OCOC23COCO3)C2(C)C/C(=C\O)C(=O)C=C12 (configuration not stated)	94*	.	.	.
NC(=O)c1c(NC(=O)c2ccc([N+](=O)[O-])o2)sc2c1CCCC2	-28	.	.	.
CCCCN(C(=O)CSCC(=O)Nc1ccc(C)cc1)c1c(N)n(CCCC)c(=O)[nH]c1=O	0	.	.	.
SMILES	TRAIL sens C8	PPC-1+TRAIL kill	FLuc act counter	FLuc inhib CS
COc1ccc(-c2cc3c(=O)n(CC(=O)N4CCN(C)CC4)ncn3n2)cc1	59*	.	.	.
Cc1ccc(C(=O)Nc2ccc3ccccc3n2)cc1	50*	.	.	.
Cc1ccc2nc(Cl)c3nnnn3c2c1	62*	18	1	-1
Brc1cc2c(cc1/C=N/Nc1nc3ccccc3s1)OCO2	0	8	1	-2
Cc1nc2cc(C(=O)N3c4ccccc4CC3C)ccc2s1 (configuration not stated)	-19	-6	1	-5
COc1ccc(/C=N/c2nc3ccccc3n2C)cc1OC	4	18	0.3	70*
Cc1ccc(-c2nc3ccccn3c2C=O)cc1	19	17	0.5	50*
CSc1cccc(NC(=O)c2cnn3ccccc23)c1	4	4	.	.
O=Nc1ccc(NOC(=O)c2ccccc2)cc1	9	24	0.1	90*
COc1ccc(-c2cc3ccc(F)cc3cn2)cc1	57*	.	.	.
CN(Cc1ccc(Br)cc1)C(=O)CCN1C(=O)c2cccc([N+](=O)[O-])c2C1=O	0	.	.	.
Cc1cccc(NC(=O)CSc2nnc3ccc(-c4cccnc4)nn23)c1	-13	.	.	.
CC(NC(=O)c1sc2ccccc2c1Cl)C1CCCO1 (configuration not stated)	36	22	0.4	63*
Cc1ccc2cc(NC(=O)c3cccc(F)c3)ccc2n1	46*	5	.	.
COc1ccc(S(=O)(=O)N2CCN(C(=O)c3cc(C)nc4ccccc34)CC2)cc1OC	-8	.	.	.
CCC(C)NC(=O)Cc1c(C)c2cc3c(cc2oc1=O)OC(C)(C)CC3 (configuration not stated)	14	.	.	.
Nc1cc2c3c(cccc3c1)C(=O)N(CCN1CCCC1)C2=O	25	14	.	.
